Here are results for 7 compounds from ChEMBL document CHEMBL4610015, “Scaffold-hopping identifies furano[2,3-d]pyrimidine amides as potent Notum inhibitors” (Bioorg Med Chem Lett, 2020).

Broadly, the IC50 is the concentration that gives 50% inhibition. A lower IC50 goes with higher potency. The term Papp B→A denotes how fast a substance crosses the layer from the basolateral side. In general, efflux ratio refers to a quotient of directional permeabilities that is used to spot active efflux. As usually defined, the Papp A→B is the apparent permeability from the apical to the basolateral side of a cell layer.

Data set [1] addresses T1, Palmitoleoyl-protein carboxylesterase NOTUM (Homo sapiens, UniProt Q6P988, C330S). In kind it is ADME, cell-based. To be noted: 72 h.
A short description of data set [2]: Stability of the compound in citrate buffer at pH 4 measured up to 24 hrs by UPLC-MS analysis. In kind it is physicochemical. To be noted: pH 4, 24 h. The procedure, abridged:
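Incubated in 0.1 M citrate buffer at pH 4 and sampled at several time points up to 24 h. The parent amide was monitored by UPLC-MS.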

Data set [3] has as its target T1, Palmitoleoyl-protein carboxylesterase NOTUM. In kind it is cell-based.
Data set [4] can be described thus: Apparent permeability across basolateral to apical membrane in dog MDCK-MDR1 cells. It is filed as ADME, cell-based, Canis lupus familiaris.
Data set [5] can be described thus: Efflux ratio of apparent permeability in dog MDCK-MDR1 cells. It is filed as ADME, cell-based, Canis lupus familiaris.
Data set [6] in a line: Apparent permeability across apical to basolateral membrane in dog MDCK-MDR1 cells. It is filed as ADME, cell-based, Canis lupus familiaris.
Data set [7] is described as follows: Intrinsic clearance in mouse liver microsomes. It is filed as ADME, Microsome. The following applies: read-out: CLH. A general note: Liver microsomes are a subcellular fraction often used to study metabolism.

A value given as a limit tells only on which side of the number the result lay.

T1 sequence (Q6P988 20-496 C330S limits assumed): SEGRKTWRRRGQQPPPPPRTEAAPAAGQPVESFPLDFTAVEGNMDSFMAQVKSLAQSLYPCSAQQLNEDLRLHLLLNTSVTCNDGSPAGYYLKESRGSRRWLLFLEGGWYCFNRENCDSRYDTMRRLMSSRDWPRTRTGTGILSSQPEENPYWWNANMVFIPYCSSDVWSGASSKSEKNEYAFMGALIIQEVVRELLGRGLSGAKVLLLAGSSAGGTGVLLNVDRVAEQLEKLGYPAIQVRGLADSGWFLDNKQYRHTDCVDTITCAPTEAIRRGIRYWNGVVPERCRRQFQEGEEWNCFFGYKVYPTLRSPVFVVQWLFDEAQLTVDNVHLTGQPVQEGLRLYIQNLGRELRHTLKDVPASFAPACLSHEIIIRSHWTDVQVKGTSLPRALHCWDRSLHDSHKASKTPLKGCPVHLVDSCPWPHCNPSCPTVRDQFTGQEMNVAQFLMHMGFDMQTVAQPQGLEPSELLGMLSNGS

With `Cc1sc2ncnc(SCC(=O)N3CCn4cnnc4C3)c2c1Cl`, the Stability entry in data set [1] and in data set [2] was “Stable” in each case.

The compound `Cc1sc2ncnc(SCC(=O)O)c2c1Cl` registered an IC50 in data set [3] of 3 nM.

`O=C(CSc1ncnc2c(C3CC3)c(Cl)sc12)N1CCOCC1`: in data set [4], the Papp B→A came out at 38 ×10⁻⁶ cm/s. In data set [5], the efflux ratio worked out at 0.95. Moreover, in data set [6], the Papp A→B amounted to 40 ×10⁻⁶ cm/s. Moreover, the microsomal CLint in data set [7] is over 500 µL/min/mg.

With `O=C1CN(C(=O)CSc2ncnc3c(C4CC4)c(Cl)sc23)CN1`, the basolateral-to-apical permeability (Papp B→A) in data set [4] turned out to be 14 ×10⁻⁶ cm/s. The efflux ratio in data set [5] is 3.7. The Papp A→B in data set [6] was 3.8 ×10⁻⁶ cm/s. The microsomal CLint in data set [7] is 19 µL/min/mg.

On to `O=C1CN(C(=O)CSc2ncnc3c(C4CC4)c(Cl)sc23)CCN1`, for which, in data set [4], the Papp B→A was 65 ×10⁻⁶ cm/s. Also, in data set [5], the efflux ratio is 8.2. Besides, in data set [6], the Papp A→B is 7.9 ×10⁻⁶ cm/s. In addition, the microsomal CLint in data set [7] was 24 µL/min/mg.

As for `Cc1sc2ncnc(SCC(=O)N3CC(=O)N(C)C3)c2c1Cl`, the Stability result in data set [1] and in data set [2] was “Stable” in each case.

In the case of `O=C(CSc1ncnc2c(C3CC3)c(Cl)sc12)N1CCn2cnnc2C1`, the Papp B→A in data set [4] amounted to 93 ×10⁻⁶ cm/s. Besides, the efflux ratio in data set [5] amounted to 98. For the same compound, in data set [6], the Papp A→B stood at 0.95 ×10⁻⁶ cm/s. The same compound returned an IC50 in data set [3] of 1.1 nM. The microsomal CLint in data set [7] was found to be 29 µL/min/mg.
